Test results published in ChEMBL document CHEMBL1914309, “Binding of isoxazole and pyrazole derivatives of curcumin with the activator binding domain of novel protein kinase C” (Bioorg Med Chem, 2011).
pEC50: −log10 of the molar value.

Assays:
[1] = molecular target: T1, Protein kinase C epsilon type (Homo sapiens, UniProt Q02156); experiment: Binding affinity to PKCepsilon C1B subdomain after 1 hr by fluorescence quenching analysis
T1 sequence (Q02156 whole entry): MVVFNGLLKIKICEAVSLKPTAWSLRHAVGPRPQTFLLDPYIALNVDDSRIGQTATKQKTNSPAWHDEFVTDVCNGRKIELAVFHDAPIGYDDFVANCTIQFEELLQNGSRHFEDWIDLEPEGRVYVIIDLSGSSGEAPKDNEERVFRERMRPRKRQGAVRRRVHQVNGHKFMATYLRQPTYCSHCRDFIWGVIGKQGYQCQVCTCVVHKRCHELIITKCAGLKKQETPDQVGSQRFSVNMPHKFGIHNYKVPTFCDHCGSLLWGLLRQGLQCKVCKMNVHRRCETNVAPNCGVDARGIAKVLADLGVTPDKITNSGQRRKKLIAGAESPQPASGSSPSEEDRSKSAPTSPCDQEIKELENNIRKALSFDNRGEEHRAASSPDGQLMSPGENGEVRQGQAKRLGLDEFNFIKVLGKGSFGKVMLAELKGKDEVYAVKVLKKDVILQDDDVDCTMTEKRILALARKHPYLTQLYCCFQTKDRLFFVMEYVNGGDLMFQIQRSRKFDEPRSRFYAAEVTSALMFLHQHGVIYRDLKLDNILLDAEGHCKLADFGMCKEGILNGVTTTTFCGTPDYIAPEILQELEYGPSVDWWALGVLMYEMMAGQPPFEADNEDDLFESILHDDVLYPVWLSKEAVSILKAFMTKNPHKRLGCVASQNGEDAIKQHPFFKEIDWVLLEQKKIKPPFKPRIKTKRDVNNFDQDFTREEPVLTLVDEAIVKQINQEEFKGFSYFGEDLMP
Method in brief: (§1)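 Purified C1B subdomain of PKC delta, epsilon or theta was titrated with ligand in 50 mM Tris, 150 mM NaCl, 2 mM DTT, ZnSO4, pH 7.2, at 25 °C. Intrinsic fluorescence was excited at 280 nm and emission recorded from 300–550 nm. (F0−F)/F at 350 nm was plotted against ligand concentration, and the curve was fitted to a modified Hill equation to give EC50 and Hill coefficient.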

[2] = Selectivity ratio of EC50 for PKCepsilon C1B subdomain to EC50 for PKCtheta C1B subdomain
Method in brief: (§2)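 Ratios of EC50 values, each taken from a modified-Hill fit of intrinsic tryptophan/tyrosine fluorescence quenching (excitation 280 nm, read at 350 nm) of the C1B subdomains in Tris/NaCl/DTT/ZnSO4 buffer, pH 7.2, at 25 °C.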

[3] = Selectivity ratio of EC50 for PKCdelta C1B subdomain to EC50 for PKCtheta C1B subdomain; method in brief: as §2
[4] = molecular target: Protein kinase C theta type (Homo sapiens, UniProt Q04759); experiment: Binding affinity to PKCtheta C1B subdomain after 1 hr by fluorescence quenching analysis; method in brief: as §1
Sequence of Protein kinase C theta type (Q04759 whole entry): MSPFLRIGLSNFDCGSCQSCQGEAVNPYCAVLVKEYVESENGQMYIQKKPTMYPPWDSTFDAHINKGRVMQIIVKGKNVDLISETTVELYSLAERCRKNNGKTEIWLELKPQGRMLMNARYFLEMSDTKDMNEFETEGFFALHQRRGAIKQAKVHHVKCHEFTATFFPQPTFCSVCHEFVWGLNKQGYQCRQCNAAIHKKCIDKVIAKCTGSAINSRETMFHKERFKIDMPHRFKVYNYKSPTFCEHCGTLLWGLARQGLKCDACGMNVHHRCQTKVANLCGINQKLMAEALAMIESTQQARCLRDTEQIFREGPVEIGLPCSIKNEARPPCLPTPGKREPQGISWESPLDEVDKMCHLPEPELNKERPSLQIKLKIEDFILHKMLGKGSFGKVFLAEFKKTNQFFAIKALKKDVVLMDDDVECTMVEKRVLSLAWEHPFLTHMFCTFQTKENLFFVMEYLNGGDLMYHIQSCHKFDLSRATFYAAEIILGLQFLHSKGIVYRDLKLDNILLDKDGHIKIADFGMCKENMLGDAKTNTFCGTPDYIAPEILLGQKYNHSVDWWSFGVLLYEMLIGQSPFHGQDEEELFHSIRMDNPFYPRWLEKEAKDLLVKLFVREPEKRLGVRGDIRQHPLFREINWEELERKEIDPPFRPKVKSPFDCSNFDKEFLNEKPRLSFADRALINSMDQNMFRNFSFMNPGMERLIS

[5] = molecular target: Protein kinase C delta type (Homo sapiens, UniProt Q05655); experiment: Binding affinity to PKCdelta C1B subdomain after 1 hr by fluorescence quenching analysis; method in brief: as §1
Sequence of Protein kinase C delta type (Q05655 whole entry): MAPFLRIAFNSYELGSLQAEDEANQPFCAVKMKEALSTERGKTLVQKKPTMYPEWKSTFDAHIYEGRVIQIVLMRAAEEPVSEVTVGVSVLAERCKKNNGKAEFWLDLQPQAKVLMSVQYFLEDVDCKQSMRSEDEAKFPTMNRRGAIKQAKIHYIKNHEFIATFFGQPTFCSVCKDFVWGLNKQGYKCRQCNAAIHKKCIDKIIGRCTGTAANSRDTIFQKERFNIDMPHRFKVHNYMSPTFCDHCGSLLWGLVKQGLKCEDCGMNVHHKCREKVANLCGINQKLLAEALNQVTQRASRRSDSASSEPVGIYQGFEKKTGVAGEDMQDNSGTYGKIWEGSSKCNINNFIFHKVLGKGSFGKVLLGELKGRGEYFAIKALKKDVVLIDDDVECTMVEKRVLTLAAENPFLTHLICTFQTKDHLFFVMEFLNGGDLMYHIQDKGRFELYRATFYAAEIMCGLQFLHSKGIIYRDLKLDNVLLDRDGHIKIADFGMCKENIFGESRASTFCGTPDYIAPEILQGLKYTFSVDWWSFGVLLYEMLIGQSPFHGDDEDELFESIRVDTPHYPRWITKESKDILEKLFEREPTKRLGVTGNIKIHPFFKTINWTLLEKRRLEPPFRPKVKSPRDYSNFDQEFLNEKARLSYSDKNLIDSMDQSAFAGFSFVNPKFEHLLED

[6] = Solubility of the compound; assay type: physicochemical

| Structure (SMILES) | pEC50 [1] | Ratio EC50 [2] | Ratio EC50 [3] | pEC50 [4] | pEC50 [5] | solubility [6] |
| --- | --- | --- | --- | --- | --- | --- |
| COc1cc(/C=C/c2cc(/C=C/c3ccc(O)c(OC)c3)on2)ccc1O | 4.93 | 3 | 3 | 5.50 | 4.94 |  |
| CCCCOc1ccc(/C=C/c2cc(/C=C/c3ccc(O)c(OC)c3)n[nH]2)cc1OC | 4.79 |  |  | 4.80 | 4.66 |  |
| CCCCOc1ccc(/C=C/c2cc(/C=C/c3ccc(OCCCC)c(OC)c3)on2)cc1OC | 4.63 |  |  | 5.15 | 4.60 |  |
| COc1cc(/C=C/c2cc(/C=C/c3ccc(O)c(OC)c3)[nH]n2)ccc1O [CURCUMIN PYRAZOLE] | 4.73 | 2 | 2 | 5.14 | 4.82 |  |
| CCCCCCCCOc1ccc(/C=C/c2cc(/C=C/c3ccc(OCCCCCCCC)c(OC)c3)on2)cc1OC |  |  |  |  |  | Insoluble |
